Results pooled from the literature.

With `C=CC(=O)NC1CCN(c2ncc3ncnc(Nc4ccc(Oc5ccc6c(c5)ncn6C)c(C)c4)c3n2)CC1` the EC50 was 1150 nM (Hs766T; cell growth or viability).
With `CC(C)c1ccccc1[C@@H]1CCCN1C1CC2(CCN(c3ccc(C(=O)NS(=O)(=O)c4ccc(NC[C@H]5CC[C@](C)(O)CC5)c([N+](=O)[O-])c4)c(Oc4cnc5[nH]ccc5c4)c3)CC2)C1` the IC50 was 13 nM (MINO; cell growth or viability, ATP luminescence; 48 h).
With `C=C(F)C(=O)N1CCN(c2nc(OC[C@@H]3CCCN3C)nc3c2CCN(c2cccc4cccc(Cl)c24)C3)C[C@@H]1CC#N` the IC50 was 40.9 nM (Calu-1; cell growth or viability, ATP luminescence; 3D culture).
For `CC1(C)CCC(CN2CCN(c3ccc(C(=O)NS(=O)(=O)c4ccc(NCC5CCOCC5)c([N+](=O)[O-])c4)c(Oc4cnc5[nH]ccc5c4)c3)CC2)=C(c2ccc(Cl)cc2)C1`, the IC50 was 5380 nM (SU-DHL-8; cell growth or viability, ATP luminescence; 48 h).
`C=CC(=O)c1cccnc1Nc1cc(C(F)(F)F)ccc1OCc1ccccc1` gave a GI50 of 12.8 µM (NCI-H226; cell growth or viability, CCK-8; 72 h).
`O=C(O)c1ccc2c(c1)nc(Nc1cccc(Cl)c1)c1ccncc12` gave an IC50 of 14200 nM (NCI-H226; cell growth or viability, resazurin; 48 h).
`CN(C)C(=O)c1cc2cnc(Nc3ccc(N4CCNCC4)cn3)nc2n1C1CCCC1` gave an IC50 of 1670 nM (human Neutrophil; reactive oxygen species, inhibitor).
The GI50 of `O=C(O)c1cccnc1Nc1cccc(C(F)(F)F)c1` is reported as > 40 µM (NCI-H226; cell growth or viability, CCK-8; 72 h).
`C=CC(=O)N1CCN(c2nc(=O)n(-c3c(C)ccnc3C(C)C)c3nc(-c4c(O)cccc4F)c(F)cc23)[C@@H](C)C1` gave an IC50 of 7.75 nM (Calu-1; cell growth or viability, ATP luminescence).
